Converted amounts (≈) assume the structure as drawn.
Experiments:
Escherichia coli [1] = experiment: Antibacterial activity against ESBL-producing multidrug resistant Escherichia coli assessed as reduction in bacterial growth incubated for 18 to 20 hrs by CLSI based microdilution method; assay type: functional; details: time 18-20 hrs
Outline: (§1)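 Broth microdilution per CLSI. Compounds dissolved in DMSO (levofloxacin and meropenem in water) as 64 μg/mL stock, then serial twofold dilutions in broth giving 64 to 0.008 μg/mL. […] Clinical isolates tested as several strains per group; racemic GP-1 served as positive control; values given as MIC ranges.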

Escherichia coli [2] = experiment: Antibacterial activity against multidrug resistant wild type Escherichia coli ATCC BAA-2340 assessed as reduction in bacterial growth incubated for 18 to 20 hrs by CLSI based microdilution method; assay type: functional; details: time 18-20 hrs; outline: as §1
Escherichia coli [3] = experiment: Antibacterial activity against multidrug resistant wild type Escherichia coli NCTC 13353 assessed as reduction in bacterial growth incubated for 18 to 20 hrs by CLSI based microdilution method; assay type: functional; details: time 18-20 hrs; outline: as §1
Klebsiella pneumoniae [4] = experiment: Antibacterial activity against KPC2-producing multidrug resistant Klebsiella pneumoniae assessed as reduction in bacterial growth incubated for 18 to 20 hrs by CLSI based microdilution method; assay type: functional; details: time 18-20 hrs; outline: as §1
Klebsiella pneumoniae [5] = experiment: Antibacterial activity agains wild type Klebsiella pneumoniae ATCC BAA-1705 assessed as reduction in bacterial growth incubated for 18 to 20 hrs by CLSI based microdilution method; assay type: functional; details: time 18-20 hrs
Outline: (§2)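 CLSI broth microdilution. Compounds in DMSO (levofloxacin and meropenem in water), serial twofold dilutions in broth, 64 to 0.008 μg/mL. […] Results reported as MIC ranges across strains.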

Klebsiella pneumoniae [6] = experiment: Antibacterial activity agains wild type Klebsiella pneumoniae ATCC BAA-2470 assessed as reduction in bacterial growth incubated for 18 to 20 hrs by CLSI based microdilution method; assay type: functional; details: time 18-20 hrs; outline: as §1
Acinetobacter baumannii [7] = experiment: Antibacterial activity agains OXA23-producing multidrug resistant Acinetobacter baumannii assessed as reduction in bacterial growth incubated for 18 to 20 hrs by CLSI based microdilution method; assay type: functional; details: time 18-20 hrs; outline: as §1
Acinetobacter baumannii [8] = experiment: Antibacterial activity against wild type Acinetobacter baumannii NCTC 13304 assessed as reduction in bacterial growth incubated for 18 to 20 hrs by CLSI based microdilution method; assay type: functional; details: time 18-20 hrs; outline: as §1
Pseudomonas aeruginosa [9] = experiment: Antibacterial activity against IMP4-producing multidrug resistant Pseudomonas aeruginosa assessed as reduction in bacterial growth incubated for 18 to 20 hrs by CLSI based microdilution method; assay type: functional; details: time 18-20 hrs; outline: as §1
Pseudomonas aeruginosa [10] = experiment: Antibacterial activity against wild type Pseudomonas aeruginosa ATCC 27853 assessed as reduction in bacterial growth incubated for 18 to 20 hrs by CLSI based microdilution method; assay type: functional; details: time 18-20 hrs; outline: as §2
[11] = Metabolic stability in rat liver microsome assessed as elimination half life at 0.1 uM in presence of NADPH incubated upto 60 mins by LC-MS/MS analysis; assay type: ADME; details: liver microsomes, read-out: beta t1/2
Outline: (§3)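 Compound at 0.1 μM final, in 0.01% DMSO with 0.005% BSA. Incubated with rat or human liver microsomes at 0.33 mg/mL in 0.1 M Tris-HCl, pH 7.4, with 5 mM MgCl₂ and 1 mM NADPH, at 37 °C. Samples at 0, 7, 17, 30 and 60 min quenched with cold methanol and analysed by LC-MS/MS. Half-life, Cl_int and MF% derived as previously described.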

[12] = Metabolic stability in human liver microsome assessed as elimination half life at 0.1 uM in presence of NADPH incubated upto 60 mins by LC-MS/MS analysis; assay type: ADME; details: liver microsomes, read-out: beta t1/2; outline: as §3
[13] = Metabolic stability in rat liver microsome assessed as intrinsic clearance at 0.1 uM in presence of NADPH incubated upto 60 mins by LC-MS/MS analysis; assay type: ADME; details: microsomes, 1 h; outline: as §3
[14] = Metabolic stability in human liver microsome assessed as intrinsic clearance at 0.1 uM in presence of NADPH incubated upto 60 mins by LC-MS/MS analysis; assay type: ADME; details: microsomes, 1 h; outline: as §3
[15] = Metabolic stability in rat liver microsome assessed as metabolic bioavailability at 0.1 uM in presence of NADPH incubated upto 60 mins by LC-MS/MS analysis; assay type: ADME; details: liver microsomes; outline: as §3
[16] = Metabolic stability in human liver microsome assessed as metabolic bioavailability at 0.1 uM in presence of NADPH incubated upto 60 mins by LC-MS/MS analysis; assay type: ADME; details: liver microsomes; outline: as §3
Staphylococcus aureus [17] = experiment: Antibacterial activity against methicillin-resistant Staphylococcus aureus strains 15 1 to 4 assessed as reduction in bacterial growth incubated for 18 to 20 hrs by CLSI based microdilution method; assay type: functional; details: time 18-20 hrs; outline: as §1
Staphylococcus aureus [18] = experiment: Antibacterial activity against methicillin-sensitive Staphylococcus aureus strains 15 1 to 4 assessed as reduction in bacterial growth incubated for 18 to 20 hrs by CLSI based microdilution method; assay type: functional; details: time 18-20 hrs; outline: as §1
[19] = test system: Staphylococcus epidermidis; experiment: Antibacterial activity against methicillin-sensitive Staphylococcus epidermidis strains 15 1 to 4 assessed as reduction in bacterial growth incubated for 18 to 20 hrs by CLSI based microdilution method; assay type: functional; details: time 18-20 hrs; outline: as §1
Escherichia coli [20] = experiment: Antibacterial activity against ESBL-producing Escherichia coli ATCC 35218 strains 15 1 to 3 assessed as reduction in bacterial growth incubated for 18 to 20 hrs by CLSI based microdilution method; assay type: functional; details: time 18-20 hrs; outline: as §2
Escherichia coli [21] = experiment: Antibacterial activity against Escherichia coli ATCC 35218 strains 15 1 to 3 assessed as reduction in bacterial growth incubated for 18 to 20 hrs by CLSI based microdilution method; assay type: functional; details: time 18-20 hrs; outline: as §2
Pseudomonas aeruginosa [22] = experiment: Antibacterial activity against multidrug resistant Pseudomonas aeruginosa strains 15 1 to 3 assessed as reduction in bacterial growth incubated for 18 to 20 hrs by CLSI based microdilution method; assay type: functional; details: time 18-20 hrs; outline: as §1

Compound | MIC (Staphylococcus aureus [17]) [ng/mL] | MIC (Staphylococcus aureus [18]) [ng/mL] | MIC [19] [µg/mL] | MIC (Escherichia coli [20]) [µg/mL] | MIC (Escherichia coli [21]) [µg/mL] | MIC (Pseudomonas aeruginosa [22]) [µg/mL] | further results
[2H]C([2H])([2H])Nc1cc(F)cc2c1[nH]c1nc(Oc3cnc(C)nc3)nc(N3CC(=C(CC)CN)C3)c12 | – | – | – | – | – | – | MIC (Escherichia coli [1]): 0.5 µg/mL (≈ 1.11 µM); MIC (Escherichia coli [2]): 0.25 µg/mL (≈ 0.554 µM); MIC (Escherichia coli [3]): 0.125 µg/mL (≈ 0.277 µM); MIC (Klebsiella pneumoniae [4]): 1 µg/mL (≈ 2.21 µM); MIC (Klebsiella pneumoniae [5]): 4 µg/mL (≈ 8.86 µM); MIC (Klebsiella pneumoniae [6]): 2 µg/mL (≈ 4.43 µM); MIC (Acinetobacter baumannii [7]): 0.25 µg/mL (≈ 0.554 µM); MIC (Acinetobacter baumannii [8]): 0.25 µg/mL (≈ 0.554 µM); MIC (Pseudomonas aeruginosa [9]): 4 µg/mL (≈ 8.86 µM); MIC (Pseudomonas aeruginosa [10]): 2 µg/mL (≈ 4.43 µM); half-life at 0.1 µM [11]: 32.9 min; half-life at 0.1 µM [12]: 105 min; CLH [13]: 63.9 mL/min/g; CLH [14]: 20 mL/min/g; Fh at 1 h, 0.1 µM [15]: 41%; Fh at 1 h, 0.1 µM [16]: 49.6%
CCC(CN)=C1CN(c2nc(Sc3cnc(C)nc3)nc3[nH]c4c(NC)cc(F)cc4c23)C1 | < 8 | 8 (≈ 0.0172 µM) | < 0.008 | 1 (≈ 2.15 µM) | 0.5 (≈ 1.08 µM) | > 16 | –
CCC(CO)=C1CN(c2nc(Oc3cnc4ccnn4c3)nc3[nH]c4c(NC)cc(F)cc4c23)C1 | – | – | – | 0.25 (≈ 0.527 µM) | 0.25 (≈ 0.527 µM) | – | –
CNc1cc(F)cc2c1[nH]c1nc(Oc3cnc(C)nc3)nc(N3CC(=C(CO)C(C)C)C3)c12 | < 30 | < 8 | < 0.03 | 0.5 (≈ 1.08 µM) | 0.125 (≈ 0.27 µM) | ≥ 64 | –
CNc1cc(F)cc2c1[nH]c1nc(Oc3cnc(C)nc3)nc(N3CC/C(=C(/F)CN)C3)c12 | 8 (≈ 0.0177 µM) | < 8 | < 0.008 | 0.125 (≈ 0.276 µM) | 0.06 (≈ 0.133 µM) | 2 (≈ 4.42 µM) | –
CCC(CN)=C1CN(c2nc(S(C)(=O)=O)nc3[nH]c4c(NC)cc(F)cc4c23)C1 | – | > 16000 | > 16 | > 16 | > 16 | > 16 | –
